A selection: hits, their analogues and other compounds. The true share with any hit is near 2.3%.
TRPC4 PAM = positive allosteric modulators of TRPC4, primary screen, cell-based, mouse TRPC4beta, HEK293 mu-opioid, Fluo-4 calcium | AID 2227, 2009 | 310,000 tested, 0.42% active | Short transient receptor potential channel 4 (Mus musculus), Q9QUQ5 | DAMGO EC20, Fluo-4 Ca2+ flux; active compounds read high | B-score at 10 µM;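 active = B-score of calcium response area above 5 SD of library B-scores, with initial fluorescence ratio within 5 SD of library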;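 also: B-score of integrated fluorescence ratio over time as area under calcium response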
Target sequence (Q9QUQ5 whole entry, looked up): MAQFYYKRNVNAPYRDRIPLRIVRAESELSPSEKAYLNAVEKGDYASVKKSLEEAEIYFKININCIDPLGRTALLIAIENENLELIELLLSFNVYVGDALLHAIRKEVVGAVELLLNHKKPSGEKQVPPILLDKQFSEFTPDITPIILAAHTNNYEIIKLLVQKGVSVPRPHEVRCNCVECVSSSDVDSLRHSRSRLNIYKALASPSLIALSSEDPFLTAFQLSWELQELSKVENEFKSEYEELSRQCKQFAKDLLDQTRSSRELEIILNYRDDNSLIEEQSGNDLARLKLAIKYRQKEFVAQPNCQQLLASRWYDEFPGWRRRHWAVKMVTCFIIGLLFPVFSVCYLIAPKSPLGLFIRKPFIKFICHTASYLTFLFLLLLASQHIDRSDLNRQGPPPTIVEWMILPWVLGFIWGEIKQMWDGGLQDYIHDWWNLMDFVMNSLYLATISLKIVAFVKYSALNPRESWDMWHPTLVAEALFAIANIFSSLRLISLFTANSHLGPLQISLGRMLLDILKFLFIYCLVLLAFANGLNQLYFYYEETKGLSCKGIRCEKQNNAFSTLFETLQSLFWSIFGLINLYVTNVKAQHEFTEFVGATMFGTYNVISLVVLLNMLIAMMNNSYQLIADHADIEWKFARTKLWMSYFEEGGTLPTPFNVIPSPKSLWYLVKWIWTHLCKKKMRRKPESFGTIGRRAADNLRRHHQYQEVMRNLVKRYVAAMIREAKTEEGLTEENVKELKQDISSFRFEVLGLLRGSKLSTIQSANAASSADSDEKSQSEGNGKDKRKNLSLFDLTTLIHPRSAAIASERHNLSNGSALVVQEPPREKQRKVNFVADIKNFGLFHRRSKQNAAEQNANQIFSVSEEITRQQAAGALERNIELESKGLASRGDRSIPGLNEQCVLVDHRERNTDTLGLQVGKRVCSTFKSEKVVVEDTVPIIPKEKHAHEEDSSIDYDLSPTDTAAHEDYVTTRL
TRPC6 activator = mouse TRPC6 channel activators, primary screen, cell-based, HEK293, membrane potential dye. HEK293-TRPC6 membrane potential dye fluorescence; active compounds read high. Short transient receptor potential channel 6 (Mus musculus), Q61143. B-score at 10 µM. 310,000 tested, 0.13% active;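 active = B-score of the integrated fluorescence ratio above library mean plus 3 SD, and starting fluorescence ratio within library mean plus 5 SD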;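 also: higher score means more depolarization so channel activation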
TRPC6 inhibitor = mouse TRPC6 channel inhibitors, primary screen, cell-based, HEK293, membrane potential dye | Short transient receptor potential channel 6 (Mus musculus), Q61143 | B-score at 10 µM | ACh-evoked depolarization; active compounds read low | 310,000 tested, 1.1% active;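 active = B-score under library mean minus 3 SD, initial fluorescence not abnormally high, positive integrated signal ratio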;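 also: B-score derived from integrated fluorescence ratio over the kinetic read; more negative B-score means stronger inhibition of depolarization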
TRPC4 inh = inhibitors of mouse TRPC4 channel, primary screen, Fluo4 calcium, HEK293 TRPC4beta/mu-opioid cells | Short transient receptor potential channel 4 (Mus musculus), Q9QUQ5 | DAMGO-evoked Fluo4 calcium flux; active compounds read low | B-score at 10 µM | 300,000 tested, 0.39% active | AID 2247, 2010;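 active = B-score over 3 SD under the library average, no early fluorescence shift, positive overall ratio signal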
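Assay system: HEK293 cells with stable TRPC4beta plus mu-opioid receptor expression. Dosing: single dose. Measured by: Fluo4 Ca2+ flux fluorescence. Also added: DAMGO in two steps, submaximal then maximal. Read-out: B score from integrated Fluo4 fluorescence ratio.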
TRPC4 act = activators of mouse TRPC4 channel, primary screen, Fluo4 calcium, HEK293 TRPC4beta/mu-opioid cells | 310,000 tested, 0.49% active | Short transient receptor potential channel 4 (Mus musculus), Q9QUQ5 | Fluo4 calcium fluorescence; active compounds read high | B-score at 10 µM;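 active = B-score above 5 SD of library B-scores, and initial fluorescence ratio not above library mean plus 5 SD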;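 also: positive B-score marks a calcium rise read as TRPC4 activation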
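Technique: kinetic Fluo4 calcium fluorescence; Test system: TRPC4beta and mu-opioid receptor HEK293 stable cells; Measure: B-scored integrated calcium fluorescence ratio; Benchmarks: low control buffer alone, high control maximal DAMGO; Schedule: 45 min room-temperature Fluo4 loading, 110 s read.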
TRPC4 spec 2 = second check of whether TRPC6 inhibitors also affect mouse TRPC4; shares compounds with TRPC6 inhibitor; HEK293 TRPC4/MOR, membrane potential dye fluorescence; channel activated by saturating DAMGO dose; inhibition, % at 10 µM; 920 tested, 42% active; AID 2776;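 active = compounds whose fluorescence signal differed from control wells by over 3 SD, either direction, in both duplicate plates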
TRPC4 spec = mouse TRPC4 modulation by TRPC6 hits, confirmation, selectivity assay for TRPC6 inhibitor project, cell-based, HEK293 TRPC4/mu-opioid, membrane potential dye; shares compounds with TRPC6 inhibitor; activity change, negative = inhibition, % at 10 µM; 920 tested, 61% active; membrane potential fluorescence;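 active = rise or fall in signal beyond 3 SD of buffer-only wells in both replicate plates, either sign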;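 also: integrated kinetic ratio of fluorescence range over baseline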
HEK293 MPD ctr 2-1 = nonspecific membrane potential effects, parental HEK293, confirmation, counter-screen for TRPC6 inhibitor project, cell-based, second counter screen; shares compounds with TRPC6 inhibitor; parental HEK293 membrane potential dye fluorescence; maximal acetylcholine challenge after compound addition; signal change vs control, % at 10 µM; 920 tested, 31% active; AID 2779, 2010;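 active = membrane potential signal moving either way by over 3 SD of the maximum-effect control, in both duplicate plates, meaning non-specific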
HEK293 MPD ctr-1 = membrane potential modulation in parental HEK293, confirmation, counter-screen for TRPC6 inhibitor project, cell-based. membrane potential signal change, % at 10 µM. shares compounds with TRPC6 inhibitor. 920 tested, 60% active. AID 2780, 2010. parental HEK293 membrane potential dye fluorescence;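 active = membrane potential signal shifting up or down by more than 3 SD of buffer-only wells, on both duplicate plates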
HEK293 MPD ctr-2 = parental HEK293 membrane potential modulation, confirmation, counter-screen for TRPC6 modulator project, cell-based. shares compounds with TRPC6 inhibitor. membrane potential dye fluorescence. 2,400 tested, 51% active. AID 488924, 2010. membrane potential signal change, % at 10 µM;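 active = membrane potential signal moves up or down beyond 5 SD from buffer-only wells, on both duplicate plates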
HEK293 MPD ctr 2-2 = second check of TRPC6 modulator effects in parental HEK293 cells | shares compounds with TRPC6 inhibitor | membrane potential dye fluorescence; after compound, maximal acetylcholine stimulation | inhibition, % at 10 µM | 2,400 tested, 14% active | AID 488926;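 active = membrane potential signal drops by more than 5 SD from the mean control signal, in both duplicate plates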;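 also: plate controls were acetylcholine ECmax control wells for no effect and buffer only wells for full effect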
TRPC4/MOR mod = TRPC4 modulation by TRPC6 hit compounds, confirmation, selectivity assay for TRPC6 modulator project, cell-based, HEK293 TRPC4/mu-opioid, membrane potential dye, mouse. 2,400 tested, 69% active. shares compounds with TRPC6 inhibitor. AID 488927, 2010. membrane potential fluorescence. percent change from control (negative = decrease, positive = increase), % at 10 µM;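 active = membrane potential signal moved up or down beyond 5 SD of buffer control wells, in both duplicate plates, actives on both sides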;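 also: plate controls were assay buffer wells for no effect and DAMGO maximal-effect wells for full effect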
TRPC4/MOR inh 2 = mouse TRPC4 off-target activity of TRPC6 modulators, second screen | shares compounds with TRPC6 inhibitor | HEK293 TRPC4/mu-opioid, membrane potential dye fluorescence; stimulated with maximal-effect DAMGO | inhibition, % at 10 µM | 2,400 tested, 55% active;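 active = drop in membrane potential signal beyond 5 SD of the control wells in both duplicate plates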;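 also: TRPC4 counter screen for TRPC6 hits run under conditions tuned for TRPC6 not TRPC4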
TRPC6 block conf = mouse TRPC6 channel inhibitors, confirmation, HEK293 cells, membrane potential dye, duplicate; 3,300 tested, 43% active; shares compounds with TRPC6 inhibitor; ACh-evoked depolarization; inhibition, % at 10 µM;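 active = fluorescence ratio falls more than 5 SD below the full-stimulation control mean, in both duplicate runs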;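 also: integrated fluorescence ratio of peak minus minimum over baseline after agonist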
TRPC6 act conf = mouse TRPC6 channel activators, confirmation, HEK293 cells, membrane potential dye, duplicate; activation, % at 10 µM; AID 488961, 2010; 2,800 tested, 11% active; HEK293-TRPC6 membrane potential dye fluorescence, FDSS; shares compounds with TRPC6 inhibitor;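 active = ratio signal rise beyond 5 SD above unstimulated control wells' mean, seen in both duplicate runs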;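 also: plate controls were buffer EC0 wells for no effect and acetylcholine ECmax response for full effect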
* hit, by the source's call; i = inactive; nt = not tested or not shown.

SMILES	TRPC4 PAM	TRPC6 activator	TRPC6 inhibitor	TRPC4 inh	TRPC4 act	HEK293 MPD ctr-2	HEK293 MPD ctr 2-2	TRPC4/MOR mod	TRPC4/MOR inh 2	TRPC6 block conf	TRPC6 act conf	others
CCN(CC(=O)Nc1ccc(C(=O)OC)cc1)C1CCCCC1	i	i	i	i	i	nt	nt	nt	nt	nt	nt
CCC(C(=O)NC1CCCCC1)N(Cc1cccs1)C(=O)CCC(=O)Nc1cc(C)on1 (stereo unspecified)	i	i	i	i	i	nt	nt	nt	nt	nt	nt
O=C(NNC(=S)NC(=O)c1ccc(Br)cc1)c1cccc([N+](=O)[O-])c1	i	i	i	i	i	nt	nt	nt	nt	nt	nt
CNC(=O)CSCc1c(Cl)cccc1Cl	i	i	-11*	i	i	i	i	i	i	i	i
COC(=O)c1c(C)cc(C)n2c1nc1ccccc12	i	i	-6.8*	i	i	nt	nt	nt	nt	64%*	i	TRPC4 spec 2=i;TRPC4 spec=-20%*;HEK293 MPD ctr 2-1=i;HEK293 MPD ctr-1=-334%*
COc1ccc2c(OC)c3ccoc3nc2c1OC	i	i	-5.6*	i	i	i	i	i	i	i	nt
CN1CCN(c2ccccc2NC(=O)c2cccc([N+](=O)[O-])c2)CC1	i	i	i	i	i	nt	nt	nt	nt	nt	nt
CC(C)N1C(=O)CCC1C(=O)NCc1ccc(F)cc1Cl (stereo unspecified)	i	i	i	i	i	nt	nt	nt	nt	nt	nt
COc1ccc(-n2cc(CNCCCn3ccnc3)c(-c3cccc(F)c3)n2)cc1	i	i	-6*	i	i	i	i	-8.5%*	74%*	42%*	i
Nc1cccc(C(=O)NCCNC(=O)c2cccc(N)c2)c1	i	i	-7.1*	i	i	nt	nt	nt	nt	i	i	TRPC4 spec 2=i;TRPC4 spec=i;HEK293 MPD ctr 2-1=i;HEK293 MPD ctr-1=i
Cc1ccc(SCCCCN2CCOCC2)cc1	i	i	i	i	i	nt	nt	nt	nt	nt	nt
COc1ccc(-c2cn[nH]c2-c2ccc(OC)cc2O)cc1	i	i	-5.2*	i	i	i	i	-14%*	48%*	i	i
Cc1ccc2nc(C)c3c(c2c1)SCC3	i	i	-5.2*	i	i	-170%*	i	-36%*	38%*	i	i
Cc1cc(C(=O)Nc2ccc3c(c2)CCC3)ccc1[N+](=O)[O-]	i	i	i	i	i	nt	nt	nt	nt	nt	nt
CCOC(=O)c1cnc2c(Cl)cccc2c1NCCN(C)C	i	i	-9.2*	i	i	nt	nt	nt	nt	73%*	i	TRPC4 spec 2=68%*;TRPC4 spec=-26%*;HEK293 MPD ctr 2-1=18%*;HEK293 MPD ctr-1=-448%*
COc1ccc(C(C(=O)NC2CCCC2)N(C(=O)c2csnn2)C2CCCC2)cc1 (stereo unspecified)	i	i	-6.3*	i	i	i	i	18%*	i	i	nt
CCOC(=O)N1CCC(N2Cc3cccc(C(=O)Nc4cccc(F)c4)c3C2=O)CC1	i	i	-9.2*	i	i	nt	nt	nt	nt	90%*	i	TRPC4 spec 2=i;TRPC4 spec=i;HEK293 MPD ctr 2-1=-12%*;HEK293 MPD ctr-1=i
CN1c2ccc([N+](=O)[O-])cc2N(C)C1(C)c1ccccc1 (stereo unspecified)	i	i	i	i	i	nt	nt	nt	nt	nt	nt
c1ccc(CNc2nc(-c3ccccn3)nc3ccccc23)cc1	i	i	-7*	i	i	-208%*	i	-40%*	62%*	40%*	i
CCN1C(=O)C(=O)N(Cc2ccc(OC)c(F)c2)C1=O	i	i	i	i	i	nt	nt	nt	nt	nt	nt
Cc1cc(C)cc(N(CC(=O)NC2CCCC2)C(=O)CNC(=O)c2cccs2)c1	i	i	i	i	i	nt	nt	nt	nt	nt	nt
CCn1c2c(c(=N)c3ccccc31)CCC2	i	i	-11*	i	i	nt	nt	nt	nt	72%*	i	TRPC4 spec 2=68%*;TRPC4 spec=-34%*;HEK293 MPD ctr 2-1=-12%*;HEK293 MPD ctr-1=-593%*
C=CCn1c(=O)c(CCC(=O)Nc2ccc(N3CCOCC3)cc2)nc2cc(C(F)(F)F)ccc21	i	i	i	i	i	nt	nt	nt	nt	nt	nt
COc1ccc2ccccc2c1CNC(C)CCc1ccccc1 (stereo unspecified)	i	i	-7.8*	i	i	nt	nt	nt	nt	53%*	nt	TRPC4 spec 2=34%*;TRPC4 spec=90%*;HEK293 MPD ctr 2-1=i;HEK293 MPD ctr-1=56%*

From PubChem BioAssay
